Results as given in ChEMBL document CHEMBL1128419, “Orally active beta-lactam inhibitors of human leukocyte elastase. 3. Stereospecific synthesis and structure-activity relationships for 3,3-dialkylazetidin-2-ones” (J Med Chem, 1995).

Columns and labels:
[1] = target: T1, Neutrophil elastase (Homo sapiens) (UniProt P08246); assay: In vitro inhibition of human leukocyte elastase (HLE), and the Kobs[I] is the second-order rate constant for the time dependent inactivation of HLE by the compound.
T1 sequence (whole entry): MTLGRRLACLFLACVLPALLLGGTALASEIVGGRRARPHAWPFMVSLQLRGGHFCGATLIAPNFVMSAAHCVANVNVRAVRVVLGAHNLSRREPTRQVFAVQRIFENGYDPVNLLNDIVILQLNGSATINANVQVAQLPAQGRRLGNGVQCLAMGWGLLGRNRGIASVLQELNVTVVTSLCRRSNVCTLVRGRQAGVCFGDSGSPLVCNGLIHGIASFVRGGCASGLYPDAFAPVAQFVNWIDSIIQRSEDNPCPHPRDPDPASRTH

[2] = target: T1, Neutrophil elastase (Homo sapiens); assay: Compound at an peroral dose of 30 mpk was tested for the inhibition of HLE-induced lung hemorrhage in hamsters; type: functional
Outline: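 Hamster lung hemorrhage screen: 30 mg/kg given orally as Methocel suspension 30 min before intratracheal instillation of 50 units HLE/animal; sacrifice at 3 h, saline lung lavage, hemoglobin measured at 414 nm; % inhibition versus vehicle-treated animals, averaged over three animals per dose and time.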

Cricetinae gen. sp. [3] = assay: Oral effective dose required to inhibit HLE-induced lung hemorrhage in hamster; type: functional, Cricetulus griseus
Outline: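 Oral doses of 30, 10, 3, 1 (and 0.3) mg/kg as Methocel suspension given 30 min before intratracheal instillation of 50 units HLE/animal in hamsters; lungs lavaged 3 h later, hemoglobin read at 414 nm; % inhibition versus vehicle used to fit a dose-response curve for ED50.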

Neutrophil elastase = target: T2, Neutrophil elastase (Homo sapiens, UniProt P08246); assay: In vitro human leukocyte elastase (HLE) inhibition, and the Kobs[I] is the second-order rate constant for the time dependent inactivation of HLE by the compound.
T2 sequence (P08246 whole entry): T1 sequence (whole entry)

Cricetinae gen. sp. [4] = assay: Compound at an peroral dose of 100 mpk was tested for the inhibition of HLE-induced lung hemorrhage in hamsters; type: functional, Cricetulus griseus; conditions: po

SMILES	K obs / 1 [1] [M⁻¹ s⁻¹]	inhibition [2] [%]	ED50 (Cricetinae gen. sp. [3]) [mg/kg]	Ki (Neutrophil elastase) [µM]	inhibition in vivo at 100 mg/kg (Cricetinae gen. sp. [4]) [%]
CC[C@]1(C)C(=O)N(C(=O)NCc2ccccc2)[C@H]1Oc1ccc(C(=O)O)cc1	160	–	–	–	–
CC[C@@]1(C(C)C)C(=O)N(C(=O)NCc2ccccc2)[C@H]1Oc1ccc(C(=O)O)cc1	10	13	–	–	–
CCC[C@@]1(CC)C(=O)N(C(=O)NCc2ccccc2)[C@H]1Oc1ccc(C(=O)O)cc1	3300	52	–	–	–
CCC(C)[C@]1(CC)C(=O)N(C(=O)NCc2ccccc2)[C@H]1Oc1ccc(C(=O)O)cc1 (stereo partly drawn)	1200	23	–	–	–
CC[C@@]1(COC)C(=O)N(C(=O)NCc2ccccc2)[C@H]1Oc1ccc(C(=O)O)cc1	1900	46	–	–	–
CC[C@@]1(Cc2ccccc2)C(=O)N(C(=O)NCc2ccccc2)[C@H]1Oc1ccc(C(=O)O)cc1	84	–	–	–	–
CC[C@@]1(C)C(=O)N(C(=O)NCc2ccccc2)[C@H]1Oc1ccc(C(=O)O)cc1	2000	70	–	–	–
CC[C@@H](NC(=O)N1C(=O)[C@](C)(CC)[C@@H]1Oc1ccc(C(=O)O)cc1)c1ccccc1	91000	98	3.7	–	–
CCCC1(CC)C(=O)N(C(=O)NCc2ccccc2)C1Oc1ccc(C(=O)O)cc1 (stereo not drawn)	5200	78	–	–	–
C[C@]1(Oc2ccc(C(=O)O)cc2)N(C(=O)NCc2ccccc2)C(=O)C12CCCC2	1900	8	–	–	–
C=CC[C@]1(CC)C(=O)N(C(=O)NCc2ccccc2)[C@H]1Oc1ccc(C(=O)O)cc1	2800	56	–	–	–
CCCC1(CCC)C(=O)N(C(=O)NCc2ccccc2)C1Oc1ccc(C(=O)O)cc1 (stereo not drawn)	2500	56	–	–	–
CC[C@]1(Cc2ccccc2)C(=O)N(C(=O)NCc2ccccc2)[C@H]1Oc1ccc(C(=O)O)cc1	90	–	–	–	–
CCC[C@]1(CC)C(=O)N(C(=O)N[C@H](CC)c2ccccc2)[C@H]1Oc1ccc(C(=O)O)cc1	35500	52	–	–	–
CC[C@@]1(C)C(=O)N(C(=O)NCc2ccccc2)[C@@H]1Oc1ccc(C(=O)O)cc1	220	–	–	–	–
CCC[C@@]1(C)C(=O)N(C(=O)NCc2ccccc2)[C@@H]1Oc1ccc(C(=O)O)cc1	–	–	–	51	–
CCC[C@@]1(C)C(=O)N(C(=O)NCc2ccccc2)[C@H]1Oc1ccc(C(=O)O)cc1	1900	–	–	–	49
CC[C@@]1(C)C(=O)N(C(=O)N[C@H](C)c2ccccc2)[C@H]1Oc1ccc(C(=O)O)cc1	15200	82	–	–	–
C=CC[C@@]1(CC)C(=O)N(C(=O)NCc2ccccc2)[C@H]1Oc1ccc(C(=O)O)cc1	2000	51	–	–	–
CC1(C)C(=O)N(C(=O)NCc2ccccc2)C1Oc1ccc(C(=O)O)cc1 (stereo not drawn)	280	–	–	–	–
CC[C@H](NC(=O)N1C(=O)[C@](C)(CC)[C@@H]1Oc1ccc(C(=O)O)cc1)c1ccccc1	4700	22	–	–	–
CCC[C@]1(CC)C(=O)N(C(=O)N[C@H](C)c2ccccc2)[C@H]1Oc1ccc(C(=O)O)cc1	4500	61	–	–	–
CCC[C@@H](NC(=O)N1C(=O)[C@@](CC)(CCC)[C@@H]1Oc1ccc(C(=O)O)cc1)c1ccccc1	60000	53	–	–	–
CCC[C@@H](NC(=O)N1C(=O)[C@](C)(CC)[C@@H]1Oc1ccc(C(=O)O)cc1)c1ccccc1	152000	94	1.5	–	–
CCC1(CC)C(=O)N(C(=O)NCc2ccccc2)[C@]1(C)Oc1ccc(C(=O)O)cc1	1500	59	–	–	–
CC[C@@]1(C)C(=O)N(C(=O)N[C@H](C)c2ccccc2)[C@@H]1Oc1ccc(C(=O)O)cc1	400	–	–	–	–
CCCC[C@]1(CC)C(=O)N(C(=O)NCc2ccccc2)[C@H]1Oc1ccc(C(=O)O)cc1	4400	36	–	–	–
CC[C@]1(C)C(=O)N(C(=O)NCc2ccccc2)[C@@H]1Oc1ccc(C(=O)O)cc1	200	–	–	–	–
CC(C)[C@@]1(C)C(=O)N(C(=O)NCc2ccccc2)[C@H]1Oc1ccc(C(=O)O)cc1	21	–	–	–	–
CC[C@@]1(C)C(=O)N(C(=O)N[C@@H](C)c2ccccc2)[C@H]1Oc1ccc(C(=O)O)cc1	4800	13	–	–	–
